Measurements pooled from the literature.
Each line is one published result; the experiments were not run side by side.
Target: Serine/threonine-protein kinase BRSK1 (BRSK1, Homo sapiens, UniProt Q8TDC3)
Sequence (Q8TDC3 1-778, as in one of the studies): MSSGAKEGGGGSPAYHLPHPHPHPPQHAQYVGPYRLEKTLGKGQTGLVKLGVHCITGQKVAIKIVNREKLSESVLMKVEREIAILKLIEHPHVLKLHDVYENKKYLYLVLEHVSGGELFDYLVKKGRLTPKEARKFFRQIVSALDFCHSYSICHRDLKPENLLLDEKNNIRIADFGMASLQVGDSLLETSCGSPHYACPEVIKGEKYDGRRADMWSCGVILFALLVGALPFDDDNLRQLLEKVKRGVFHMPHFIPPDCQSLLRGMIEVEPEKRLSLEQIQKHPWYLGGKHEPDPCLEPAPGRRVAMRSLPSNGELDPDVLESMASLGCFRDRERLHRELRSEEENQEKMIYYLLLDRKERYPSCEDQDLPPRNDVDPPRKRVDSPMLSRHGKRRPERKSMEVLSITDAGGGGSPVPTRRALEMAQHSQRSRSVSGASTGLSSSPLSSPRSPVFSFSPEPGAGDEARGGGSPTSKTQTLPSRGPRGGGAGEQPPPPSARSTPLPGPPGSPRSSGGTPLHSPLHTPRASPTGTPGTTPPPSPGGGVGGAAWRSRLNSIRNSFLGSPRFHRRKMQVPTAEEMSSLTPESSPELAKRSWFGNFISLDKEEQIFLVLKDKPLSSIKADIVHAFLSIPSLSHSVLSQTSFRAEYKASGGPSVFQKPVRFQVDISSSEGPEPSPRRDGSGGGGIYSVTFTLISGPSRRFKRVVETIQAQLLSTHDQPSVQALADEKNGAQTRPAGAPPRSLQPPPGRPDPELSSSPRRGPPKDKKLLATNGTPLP

FC(F)(F)Oc1cccc(-c2cnc3ccc(-c4ccncc4)nn23)c1  remaining binding (cell-free assay; competition with immobilised ligand; 5 µM): 85%
CNC(=O)[C@@H]1CC[C@@H](n2c(-c3ccc4cnccc4c3)nc3ccc(C(=O)NCc4cccc(C(N)=O)c4)cc32)C1  remaining binding (binding; competition with immobilised ligand; 1 µM): 100%
c1cncc(-c2cccc(Nc3nccc(NC4CCCCC4)n3)c2)c1  remaining binding (binding; competition with immobilised ligand; 10 µM): 84%
C[C@@H]1CCN(c2nccc(-c3cnn4ncccc34)n2)C1  remaining binding (binding; 1 µM): 93%
COc1ncc2cc3ccccc3nc2c1C#N  remaining binding (cell-free assay; competition with immobilised ligand; 5 µM): 89%
CN(CCCC(F)(F)F)c1nccc(-c2cnn3ncccc23)n1  remaining binding (binding; 1 µM): 100%
O=C(c1ccc(Nc2ncc(Cl)c(-c3cc4ccccc4s3)n2)cc1)N1CCC(N2CCCC2)CC1  remaining binding (binding; competition with immobilised ligand; 1 µM): 32%
CN(c1nccc(-c2cnn3ncccc23)n1)C1CC1  remaining binding (binding; 1 µM): 100%
CC(C)CC(=O)N1CCc2nc(-c3ccc(Br)cc3)nc(N(C)Cc3ccccc3)c2C1  remaining binding (cell-free assay; competition with immobilised ligand; 0.1 µM): 100%
O=C(c1ccc(Nc2nccc(-c3cc4ccccc4s3)n2)cc1)N1CCC(N2CCCC2)CC1  remaining binding (binding; competition with immobilised ligand; 1 µM): 61%
COc1cc(-c2cn(C3CCc4ccccc4N(CC(F)(F)F)C3=O)nn2)ccc1-n1ccc(C)n1 (stereo not shown)  remaining binding (cell-free assay; competition with immobilised ligand; 1 µM): 81%
COc1cnc(Nc2cccc(S(N)(=O)=O)c2)nc1N1CCN(c2ccccc2)C(=O)C1  remaining binding (binding; competition with immobilised ligand; 1 µM): 100%
N#CC1(c2ccccn2)CCN(Cc2cc(C(=O)N3CCCC3)c(=O)n3ccccc23)CC1  remaining binding (cell-free assay; competition with immobilised ligand; 1 µM): 87%
Cc1cnn2ncc(-c3ccnc(N(C)C)n3)c2c1  remaining binding (binding; 1 µM): 81%
CS(=O)(=O)c1cc(C2(NC(=O)c3cncc4c3cnn4-c3ccc(F)cc3)CC2)ccn1  remaining binding (cell-free assay; competition with immobilised ligand; 1 µM): 74%
N[C@H]1CCN(c2nccc(-c3cnn4ncccc34)n2)C1  remaining binding (binding; 1 µM): 81%
CC(=O)c1c(NS(C)(=O)=O)c2cc(-c3ccc(Cl)cc3)c(-c3ccc(Cl)cc3Cl)nc2n(C)c1=O  remaining binding (cell-free assay; competition with immobilised ligand; 1 µM): 99%
CC1CCCN1c1nccc(-c2cnn3ncccc23)n1 (stereo not shown)  remaining binding (binding; 1 µM): 95%
Cc1c(NC(=O)c2cc(C(N)=O)nc3cc(F)ccc23)c(C(F)(F)F)nn1Cc1ccc(C#N)cc1  remaining binding (cell-free assay; competition with immobilised ligand; 1 µM): 100%
O=C(NCC1CCOCC1)c1n[nH]cc1NC(=O)c1c(F)cccc1F  remaining binding (binding; competition with immobilised ligand; 1 µM): 100%
Cc1cnc(Nc2ccc(C(=O)N3CCC(N4CCCC4)CC3)cc2)nc1-c1cc2ccccc2s1  remaining binding (binding; competition with immobilised ligand; 1 µM): 100%
COc1ccc2c(c1)O[C@H](c1ccc(OC)c(OC)c1)C[C@@H]2NC(=O)C1(c2ccc3c(c2)OC(F)(F)O3)CC1  remaining binding (cell-free assay; competition with immobilised ligand; 1 µM): 100%
